Measurements from ChEMBL document CHEMBL3098013, “Novel pyrazole integrated 1,3,4-oxadiazoles: synthesis, characterization and antimicrobial evaluation” (2014).
≈ marks a conversion by molar mass, not a printed value.

How the values were obtained:
Assay type in all cases: functional
Escherichia coli [1] = experiment: Antimicrobial activity against Escherichia coli MTCC 724 after 24 hrs by microdilution method; conditions: MTCC 724, 24 h
Method in brief: (§1)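 The minimal inhibitory concentration was determined by dilution, alongside minimal bactericidal concentration for bacterial strains and minimal fungicidal concentration for fungal strains. Tests were run in six replicates, and the value is the mean of at least three determinations.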

Staphylococcus aureus [2] = experiment: Antimicrobial activity against Staphylococcus aureus MTCC 96 after 24 hrs by microdilution method; conditions: MTCC 96, 24 h; method in brief: as §1
Fusarium verticillioides [3] = experiment: Antimicrobial activity against Fusarium moniliforme MTCC 156 at 100 ug/ml after 48 hrs by disc diffusion method; conditions: MTCC 156, 48 h, read-out: DIZ
Method in brief: (§2)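 Agar diffusion read-out is the diameter of the inhibition zone in mm. Each test was run in six replicates and reported as mean ± standard deviation, taken from at least three determinations.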

Klebsiella pneumoniae [4] = experiment: Antimicrobial activity against Klebsiella pneumoniae MTCC 3384 after 24 hrs by microdilution method; conditions: MTCC 3384, 24 h; method in brief: as §1
Bacillus cereus [5] = experiment: Antimicrobial activity against Bacillus cereus MTCC 8372 at 100 ug/ml after 24 hrs by disc diffusion method; conditions: MTCC 8372, 24 h, read-out: DIZ; method in brief: as §2
Fusarium oxysporum [6] = experiment: Antimicrobial activity against Fusarium oxysporum MTCC 284 at 100 ug/ml after 48 hrs by disc diffusion method; conditions: MTCC 284, 48 h, read-out: DIZ; method in brief: as §2
Aspergillus flavus [7] = experiment: Antimicrobial activity against Aspergillus flavus MTCC 873 after 48 hrs by microdilution method; conditions: MTCC 873, 48 h; method in brief: as §1
Bacillus cereus [8] = experiment: Antimicrobial activity against Bacillus cereus MTCC 8372 at 50 ug/ml after 24 hrs by disc diffusion method; conditions: MTCC 8372, 24 h, read-out: DIZ; method in brief: as §2
Klebsiella pneumoniae [9] = experiment: Antimicrobial activity against Klebsiella pneumoniae MTCC 3384 at 50 ug/ml after 24 hrs by disc diffusion method; conditions: MTCC 3384, 24 h, read-out: DIZ; method in brief: as §2
Escherichia coli [10] = experiment: Antimicrobial activity against Escherichia coli MTCC 724 at 100 ug/ml after 24 hrs by disc diffusion method; conditions: MTCC 724, 24 h, read-out: DIZ; method in brief: as §2
Fusarium verticillioides [11] = experiment: Antimicrobial activity against Fusarium moniliforme MTCC 156 after 48 hrs by microdilution method; conditions: MTCC 156, 48 h; method in brief: as §1
Aspergillus flavus [12] = experiment: Antimicrobial activity against Aspergillus flavus MTCC 873 at 100 ug/ml after 48 hrs by disc diffusion method; conditions: MTCC 873, 48 h, read-out: DIZ; method in brief: as §2
Bacillus cereus [13] = experiment: Antimicrobial activity against Bacillus cereus MTCC 8372 after 24 hrs by microdilution method; conditions: MTCC 8372, 24 h; method in brief: as §1
Staphylococcus aureus [14] = experiment: Antimicrobial activity against Staphylococcus aureus MTCC 96 at 100 ug/ml after 24 hrs by disc diffusion method; conditions: MTCC 96, 24 h, read-out: DIZ; method in brief: as §2
Aspergillus niger [15] = experiment: Antimicrobial activity against Aspergillus niger MTCC 281 at 50 ug/ml after 48 hrs by disc diffusion method; conditions: MTCC 281, 48 h, read-out: DIZ; method in brief: as §2
Fusarium verticillioides [16] = experiment: Antimicrobial activity against Fusarium moniliforme MTCC 156 at 50 ug/ml after 48 hrs by disc diffusion method; conditions: MTCC 156, 48 h, read-out: DIZ; method in brief: as §2
Aspergillus niger [17] = experiment: Antimicrobial activity against Aspergillus niger MTCC 281 at 100 ug/ml after 48 hrs by disc diffusion method; conditions: MTCC 281, 48 h, read-out: DIZ; method in brief: as §2
Aspergillus niger [18] = experiment: Antimicrobial activity against Aspergillus niger MTCC 281 after 48 hrs by microdilution method; conditions: MTCC 281, 48 h; method in brief: as §1
Fusarium oxysporum [19] = experiment: Antimicrobial activity against Fusarium oxysporum MTCC 284 after 48 hrs by microdilution method; conditions: MTCC 284, 48 h; method in brief: as §1
Escherichia coli [20] = experiment: Antimicrobial activity against Escherichia coli MTCC 724 at 50 ug/ml after 24 hrs by disc diffusion method; conditions: MTCC 724, 24 h, read-out: DIZ; method in brief: as §2
Staphylococcus aureus [21] = experiment: Antimicrobial activity against Staphylococcus aureus MTCC 96 at 50 ug/ml after 24 hrs by disc diffusion method; conditions: MTCC 96, 24 h, read-out: DIZ; method in brief: as §2
Aspergillus flavus [22] = experiment: Antimicrobial activity against Aspergillus flavus MTCC 873 at 50 ug/ml after 48 hrs by disc diffusion method; conditions: MTCC 873, 48 h, read-out: DIZ; method in brief: as §2
Fusarium oxysporum [23] = experiment: Antimicrobial activity against Fusarium oxysporum MTCC 284 at 50 ug/ml after 48 hrs by disc diffusion method; conditions: MTCC 284, 48 h, read-out: DIZ; method in brief: as §2
Klebsiella pneumoniae [24] = experiment: Antimicrobial activity against Klebsiella pneumoniae MTCC 3384 at 100 ug/ml after 24 hrs by disc diffusion method; conditions: MTCC 3384, 24 h, read-out: DIZ; method in brief: as §2

SMILES	MBC (Escherichia coli [1]) [µg/mL]	MIC (Escherichia coli [1]) [µg/mL]	MBC (Staphylococcus aureus [2]) [µg/mL]	MIC (Staphylococcus aureus [2]) [µg/mL]	zone of inhibition at 100 µg/mL (Fusarium verticillioides [3]) [mm]	MBC (Klebsiella pneumoniae [4]) [µg/mL]	MIC (Klebsiella pneumoniae [4]) [µg/mL]	zone of inhibition at 100 µg/mL (Bacillus cereus [5]) [mm]	zone of inhibition at 100 µg/mL (Fusarium oxysporum [6]) [mm]	MFC (Aspergillus flavus [7]) [µg/mL]	MIC (Aspergillus flavus [7]) [µg/mL]	zone of inhibition at 50 µg/mL (Bacillus cereus [8]) [mm]	zone of inhibition at 50 µg/mL (Klebsiella pneumoniae [9]) [mm]	zone of inhibition at 100 µg/mL (Escherichia coli [10]) [mm]	MFC (Fusarium verticillioides [11]) [µg/mL]	MIC (Fusarium verticillioides [11]) [µg/mL]	zone of inhibition at 100 µg/mL (Aspergillus flavus [12]) [mm]	MBC (Bacillus cereus [13]) [µg/mL]	MIC (Bacillus cereus [13]) [µg/mL]	zone of inhibition at 100 µg/mL (Staphylococcus aureus [14]) [mm]	further results
COc1ccc(-c2nn(-c3ccccc3)c(C)c2-c2nnc(-c3ccccc3)o2)cc1	240 (≈ 588 µM)	35 (≈ 85.7 µM)	240 (≈ 588 µM)	40 (≈ 97.9 µM)	6	260 (≈ 637 µM)	35 (≈ 85.7 µM)	9	6	270 (≈ 661 µM)	50 (≈ 122 µM)	4	4	14	290 (≈ 710 µM)	40 (≈ 97.9 µM)	8	240 (≈ 588 µM)	50 (≈ 122 µM)	8	zone of inhibition at 50 µg/mL (Aspergillus niger [15]): 2 mm; zone of inhibition at 50 µg/mL (Fusarium verticillioides [16]): 3 mm; zone of inhibition at 100 µg/mL (Aspergillus niger [17]): 6 mm; MFC (Aspergillus niger [18]): 275 µg/mL (≈ 673 µM); MIC (Aspergillus niger [18]): 45 µg/mL (≈ 110 µM); MFC (Fusarium oxysporum [19]): 280 µg/mL (≈ 685 µM); MIC (Fusarium oxysporum [19]): 40 µg/mL (≈ 97.9 µM); zone of inhibition at 50 µg/mL (Escherichia coli [20]): 8 mm; zone of inhibition at 50 µg/mL (Staphylococcus aureus [21]): 4 mm; zone of inhibition at 50 µg/mL (Aspergillus flavus [22]): 2 mm; zone of inhibition at 50 µg/mL (Fusarium oxysporum [23]): 4 mm; zone of inhibition at 100 µg/mL (Klebsiella pneumoniae [24]): 9 mm
COc1cc(-c2nnc(-c3c(-c4cc(OC)c(OC)c(OC)c4)nn(-c4ccccc4)c3C)o2)cc(OC)c1OC	150 (≈ 269 µM)	20 (≈ 35.8 µM)	150 (≈ 269 µM)	20 (≈ 35.8 µM)	22	155 (≈ 277 µM)	20 (≈ 35.8 µM)	23	21	215 (≈ 385 µM)	30 (≈ 53.7 µM)	12	11	36	225 (≈ 403 µM)	25 (≈ 44.8 µM)	23	160 (≈ 286 µM)	20 (≈ 35.8 µM)	24	zone of inhibition at 50 µg/mL (Aspergillus niger [15]): 11 mm; zone of inhibition at 50 µg/mL (Fusarium verticillioides [16]): 12 mm; zone of inhibition at 100 µg/mL (Aspergillus niger [17]): 25 mm; MFC (Aspergillus niger [18]): 225 µg/mL (≈ 403 µM); MIC (Aspergillus niger [18]): 25 µg/mL (≈ 44.8 µM); MFC (Fusarium oxysporum [19]): 220 µg/mL (≈ 394 µM); MIC (Fusarium oxysporum [19]): 25 µg/mL (≈ 44.8 µM); zone of inhibition at 50 µg/mL (Escherichia coli [20]): 21 mm; zone of inhibition at 50 µg/mL (Staphylococcus aureus [21]): 10 mm; zone of inhibition at 50 µg/mL (Aspergillus flavus [22]): 18 mm; zone of inhibition at 50 µg/mL (Fusarium oxysporum [23]): 14 mm; zone of inhibition at 100 µg/mL (Klebsiella pneumoniae [24]): 21 mm
Cc1c(C(=O)NN)c(-c2ccccc2)nn1-c1ccccc1	240 (≈ 821 µM)	35 (≈ 120 µM)	250 (≈ 855 µM)	40 (≈ 137 µM)	6	230 (≈ 787 µM)	35 (≈ 120 µM)	6	8	275 (≈ 941 µM)	40 (≈ 137 µM)	4	5	11	280 (≈ 958 µM)	50 (≈ 171 µM)	6	260 (≈ 889 µM)	40 (≈ 137 µM)	9	zone of inhibition at 50 µg/mL (Aspergillus niger [15]): 2 mm; zone of inhibition at 50 µg/mL (Fusarium verticillioides [16]): 4 mm; zone of inhibition at 100 µg/mL (Aspergillus niger [17]): 8 mm; MFC (Aspergillus niger [18]): 260 µg/mL (≈ 889 µM); MIC (Aspergillus niger [18]): 45 µg/mL (≈ 154 µM); MFC (Fusarium oxysporum [19]): 270 µg/mL (≈ 924 µM); MIC (Fusarium oxysporum [19]): 45 µg/mL (≈ 154 µM); zone of inhibition at 50 µg/mL (Escherichia coli [20]): 9 mm; zone of inhibition at 50 µg/mL (Staphylococcus aureus [21]): 2 mm; zone of inhibition at 50 µg/mL (Aspergillus flavus [22]): 2 mm; zone of inhibition at 50 µg/mL (Fusarium oxysporum [23]): 3 mm; zone of inhibition at 100 µg/mL (Klebsiella pneumoniae [24]): 8 mm
